The values below come from PMC4750707 (Antimicrobial Agents and Chemotherapy, 2016).

In brackets after ≈: the same amount, converted by molar mass.

For one experiment, the system named is P. aeruginosa. The experiment is described as follows: Broth microdilution MIC. It counts as cell-based. To be noted: Pseudomonas aeruginosa. In outline: (§1)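 MICs by CLSI broth microdilution in cation-adjusted Mueller-Hinton broth. Strains grown in BHI broth at 35°C: E. coli K-12, P. aeruginosa 1771 and S. aureus ATCC 29213. H. influenzae Rd grown in BHI with Haemophilus test medium supplement (hemin and β-NAD, 15 μg/ml each).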

For another experiment, the system named is H. influenzae. The experiment is described as follows: Broth microdilution MIC. It counts as cell-based. To be noted: Haemophilus influenzae. In outline:
as §1
On the technique in general: Broth dilution looks for growth in wells or tubes with falling amounts of substance.

For a further experiment, the system named is S. aureus. The experiment is described as follows: Broth microdilution MIC. It counts as cell-based. The note with it: Staphylococcus aureus, ATCC29213. Put shortly:
as §1

A further experiment concerns the target T1, E. coli PBP2 (Escherichia coli, UniProt P0AD65).
T1 sequence (P0AD65 1-633): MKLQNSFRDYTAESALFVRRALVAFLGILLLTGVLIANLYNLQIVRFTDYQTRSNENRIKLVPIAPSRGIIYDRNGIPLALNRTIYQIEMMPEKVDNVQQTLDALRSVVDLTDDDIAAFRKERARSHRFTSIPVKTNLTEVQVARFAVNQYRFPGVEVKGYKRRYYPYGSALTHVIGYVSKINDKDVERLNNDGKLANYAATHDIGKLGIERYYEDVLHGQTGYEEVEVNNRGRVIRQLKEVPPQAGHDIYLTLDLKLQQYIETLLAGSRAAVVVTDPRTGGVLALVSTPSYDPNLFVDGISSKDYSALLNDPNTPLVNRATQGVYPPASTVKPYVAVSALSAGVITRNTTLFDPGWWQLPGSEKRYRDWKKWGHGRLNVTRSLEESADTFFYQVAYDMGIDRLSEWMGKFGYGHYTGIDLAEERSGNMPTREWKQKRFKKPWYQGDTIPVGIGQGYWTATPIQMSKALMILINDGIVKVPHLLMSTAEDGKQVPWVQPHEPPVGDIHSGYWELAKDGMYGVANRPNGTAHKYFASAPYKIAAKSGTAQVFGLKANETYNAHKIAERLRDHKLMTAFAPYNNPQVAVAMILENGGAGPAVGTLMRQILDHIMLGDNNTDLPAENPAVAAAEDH
The experiment is described as follows: PBP competition assay with Bocillin FL. It counts as binding. Put shortly: (§2)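 E. coli K-12 or P. aeruginosa 1771 grown in BHI at 35°C to A600 ~1.5. Cells in 50 mM phosphate pH 7.0 were French-pressed; membranes pelleted at 150,000 × g. Membranes (10–20 μg protein) were pre-incubated with test compound 10 min at 30°C, then Bocillin FL (100 μM final) 20 min. SDS-PAGE, fluorescence scan. IC50 in μg/ml from ≥8 concentrations versus no-drug control.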

Another experiment has as its system E. coli PBP5/6. The experiment is described as follows: PBP competition assay with Bocillin FL. To be noted: E. coli K-12 membranes; Bocillin FL 100 μM. The format is binding, Escherichia coli. Put shortly: as §2
The target in another experiment is S. aureus PBP2 (Staphylococcus aureus, UniProt Q9R744). The experiment is described as follows: PBP competition assay with Bocillin FL. The format is binding. Put shortly:
(§3)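 S. aureus ATCC 29213 membranes were prepared in KPN buffer pH 7.5. Lysis used lysostaphin 400 μg/ml for 1 h at 37°C plus protease inhibitors, DNase and RNase, then French press. Membranes (10–20 μg protein) received test compound for 10 min at 30°C, then Bocillin FL 100 μM final for 20 min. SDS-PAGE band volumes; IC50 from three assays of six concentrations versus no-drug control.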

Another experiment has as its target S. aureus PBP3 (Staphylococcus aureus, UniProt Q9XDB3). The experiment is described as follows: PBP competition assay with Bocillin FL. It counts as binding. In outline: as §3
In the next experiment the target is T2, S. aureus PBP4 (Staphylococcus aureus, UniProt P72355).
T2 sequence (P72355 25-431): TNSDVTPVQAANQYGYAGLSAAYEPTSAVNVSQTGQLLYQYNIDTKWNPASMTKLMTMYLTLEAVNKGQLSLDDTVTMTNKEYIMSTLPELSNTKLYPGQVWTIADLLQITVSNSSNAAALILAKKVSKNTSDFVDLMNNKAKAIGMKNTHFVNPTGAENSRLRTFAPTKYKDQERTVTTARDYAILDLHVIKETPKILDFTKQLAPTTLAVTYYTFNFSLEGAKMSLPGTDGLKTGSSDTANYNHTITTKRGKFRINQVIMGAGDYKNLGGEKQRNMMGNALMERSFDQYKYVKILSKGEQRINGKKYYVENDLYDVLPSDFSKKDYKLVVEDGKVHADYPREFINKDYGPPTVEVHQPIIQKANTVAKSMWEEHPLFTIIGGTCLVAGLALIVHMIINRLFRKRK
The experiment is described as follows: PBP competition assay with Bocillin FL. It counts as binding.

In another experiment the target is T3, E. coli PBP1a (Escherichia coli, UniProt P02918).
T3 sequence (P02918 1-850): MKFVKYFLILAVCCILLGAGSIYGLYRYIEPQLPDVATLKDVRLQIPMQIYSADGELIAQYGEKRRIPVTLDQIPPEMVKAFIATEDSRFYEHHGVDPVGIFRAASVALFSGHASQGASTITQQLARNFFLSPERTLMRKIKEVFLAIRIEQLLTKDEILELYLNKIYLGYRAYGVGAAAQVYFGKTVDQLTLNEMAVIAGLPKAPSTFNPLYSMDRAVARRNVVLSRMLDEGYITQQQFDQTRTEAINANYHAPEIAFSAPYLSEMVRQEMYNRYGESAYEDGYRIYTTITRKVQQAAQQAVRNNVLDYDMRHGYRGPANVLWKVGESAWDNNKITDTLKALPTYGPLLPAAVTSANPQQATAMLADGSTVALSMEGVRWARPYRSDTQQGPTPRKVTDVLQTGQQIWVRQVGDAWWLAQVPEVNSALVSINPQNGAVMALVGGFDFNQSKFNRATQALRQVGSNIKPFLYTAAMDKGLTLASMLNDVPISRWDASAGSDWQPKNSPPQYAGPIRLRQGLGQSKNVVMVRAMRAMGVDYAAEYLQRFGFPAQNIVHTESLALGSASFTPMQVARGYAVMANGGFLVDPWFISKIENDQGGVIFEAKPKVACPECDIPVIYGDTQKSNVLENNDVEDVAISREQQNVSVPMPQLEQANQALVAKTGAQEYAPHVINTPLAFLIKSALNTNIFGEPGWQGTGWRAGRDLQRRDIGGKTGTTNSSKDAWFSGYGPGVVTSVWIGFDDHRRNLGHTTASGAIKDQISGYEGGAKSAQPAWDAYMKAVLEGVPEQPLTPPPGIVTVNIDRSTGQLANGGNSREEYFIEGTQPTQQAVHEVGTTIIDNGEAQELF
The experiment is described as follows: PBP competition assay with Bocillin FL. It counts as binding. In outline:
as §2

In another experiment the target is P. aeruginosa PBP3 (Pseudomonas aeruginosa, UniProt G3XD46). The experiment is described as follows: PBP competition assay with Bocillin FL. The format is binding.
For another experiment, the target named is P. aeruginosa PBP1a (Pseudomonas aeruginosa, UniProt Q07806). The experiment is described as follows: PBP competition assay with Bocillin FL. It counts as binding. Put shortly: as §2
Chain of P. aeruginosa PBP1a (Q07806 whole entry): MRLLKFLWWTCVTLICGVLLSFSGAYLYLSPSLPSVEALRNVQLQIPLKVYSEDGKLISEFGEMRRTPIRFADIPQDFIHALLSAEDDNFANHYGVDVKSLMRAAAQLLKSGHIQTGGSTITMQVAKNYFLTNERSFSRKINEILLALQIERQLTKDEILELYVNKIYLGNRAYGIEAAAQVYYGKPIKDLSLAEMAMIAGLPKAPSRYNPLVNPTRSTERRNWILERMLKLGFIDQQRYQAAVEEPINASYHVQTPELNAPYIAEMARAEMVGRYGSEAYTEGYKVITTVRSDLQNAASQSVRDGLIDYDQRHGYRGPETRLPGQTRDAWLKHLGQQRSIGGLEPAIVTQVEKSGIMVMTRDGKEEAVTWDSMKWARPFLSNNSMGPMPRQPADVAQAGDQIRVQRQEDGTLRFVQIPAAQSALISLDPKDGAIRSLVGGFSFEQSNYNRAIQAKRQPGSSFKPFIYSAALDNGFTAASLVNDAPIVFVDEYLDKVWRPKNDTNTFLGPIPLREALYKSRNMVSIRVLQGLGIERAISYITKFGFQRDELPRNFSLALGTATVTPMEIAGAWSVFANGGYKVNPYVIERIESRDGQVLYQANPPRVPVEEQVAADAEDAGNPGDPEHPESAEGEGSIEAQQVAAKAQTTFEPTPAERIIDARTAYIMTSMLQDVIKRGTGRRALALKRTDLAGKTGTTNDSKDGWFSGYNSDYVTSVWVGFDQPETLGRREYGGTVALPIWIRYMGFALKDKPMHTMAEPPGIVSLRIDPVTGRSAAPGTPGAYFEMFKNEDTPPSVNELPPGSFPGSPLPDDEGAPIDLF

Chain of P. aeruginosa PBP3 (G3XD46 whole entry): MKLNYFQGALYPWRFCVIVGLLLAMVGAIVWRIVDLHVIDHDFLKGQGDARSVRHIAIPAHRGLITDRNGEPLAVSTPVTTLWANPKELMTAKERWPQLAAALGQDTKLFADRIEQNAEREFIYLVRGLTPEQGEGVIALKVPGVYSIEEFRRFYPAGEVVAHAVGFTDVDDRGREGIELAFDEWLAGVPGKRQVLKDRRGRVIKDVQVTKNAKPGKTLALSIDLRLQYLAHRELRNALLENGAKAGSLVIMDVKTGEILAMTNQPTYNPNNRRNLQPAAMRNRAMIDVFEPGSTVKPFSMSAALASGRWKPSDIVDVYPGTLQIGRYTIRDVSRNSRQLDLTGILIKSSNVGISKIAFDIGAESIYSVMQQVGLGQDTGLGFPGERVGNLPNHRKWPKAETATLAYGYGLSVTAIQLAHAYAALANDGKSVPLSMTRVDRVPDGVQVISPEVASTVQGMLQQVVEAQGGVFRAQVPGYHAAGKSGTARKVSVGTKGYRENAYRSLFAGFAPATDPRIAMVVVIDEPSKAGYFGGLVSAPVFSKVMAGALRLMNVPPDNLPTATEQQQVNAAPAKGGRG
Chain of S. aureus PBP2 (Q9R744 1-727): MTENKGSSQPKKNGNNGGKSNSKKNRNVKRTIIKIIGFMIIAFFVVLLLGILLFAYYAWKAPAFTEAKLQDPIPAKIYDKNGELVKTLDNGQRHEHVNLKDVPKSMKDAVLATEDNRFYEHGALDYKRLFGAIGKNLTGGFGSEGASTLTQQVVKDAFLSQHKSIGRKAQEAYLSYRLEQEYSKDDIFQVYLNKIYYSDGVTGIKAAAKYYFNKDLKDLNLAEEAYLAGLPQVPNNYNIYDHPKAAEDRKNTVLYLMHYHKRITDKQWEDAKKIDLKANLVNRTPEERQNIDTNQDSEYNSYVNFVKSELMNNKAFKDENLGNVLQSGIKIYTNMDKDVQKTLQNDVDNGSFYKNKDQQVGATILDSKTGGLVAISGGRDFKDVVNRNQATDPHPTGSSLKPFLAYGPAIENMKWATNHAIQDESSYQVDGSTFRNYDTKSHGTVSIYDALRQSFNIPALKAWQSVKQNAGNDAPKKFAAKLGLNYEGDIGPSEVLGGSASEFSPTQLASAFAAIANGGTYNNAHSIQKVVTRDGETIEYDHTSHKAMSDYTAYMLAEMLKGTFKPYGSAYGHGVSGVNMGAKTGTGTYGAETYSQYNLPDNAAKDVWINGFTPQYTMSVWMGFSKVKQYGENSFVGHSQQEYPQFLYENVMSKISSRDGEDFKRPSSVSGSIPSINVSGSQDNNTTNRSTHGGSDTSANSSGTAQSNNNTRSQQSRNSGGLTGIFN
Chain of S. aureus PBP3 (Q9XDB3 1-691): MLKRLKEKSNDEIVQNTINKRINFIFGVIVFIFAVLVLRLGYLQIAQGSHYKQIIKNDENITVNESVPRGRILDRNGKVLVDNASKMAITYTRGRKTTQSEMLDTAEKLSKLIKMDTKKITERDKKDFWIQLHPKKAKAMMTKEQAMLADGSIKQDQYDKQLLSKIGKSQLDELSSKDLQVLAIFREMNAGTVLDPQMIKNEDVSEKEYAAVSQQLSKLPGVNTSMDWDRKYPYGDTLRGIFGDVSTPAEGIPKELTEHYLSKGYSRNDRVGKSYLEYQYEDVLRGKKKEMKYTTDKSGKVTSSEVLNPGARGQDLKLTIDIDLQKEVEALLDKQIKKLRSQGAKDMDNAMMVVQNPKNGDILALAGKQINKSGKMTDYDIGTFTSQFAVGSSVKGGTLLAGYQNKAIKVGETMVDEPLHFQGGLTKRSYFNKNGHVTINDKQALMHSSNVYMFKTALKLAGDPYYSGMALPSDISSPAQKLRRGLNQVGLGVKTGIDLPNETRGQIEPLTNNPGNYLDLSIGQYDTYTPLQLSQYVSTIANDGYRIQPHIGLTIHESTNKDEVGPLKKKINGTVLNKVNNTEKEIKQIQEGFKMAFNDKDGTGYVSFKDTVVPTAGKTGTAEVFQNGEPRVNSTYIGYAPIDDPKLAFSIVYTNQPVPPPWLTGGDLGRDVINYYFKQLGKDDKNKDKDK

For orientation: IC50 means the concentration needed to halve the response being measured. A low value points to higher potency. As to `NC(=O)[C@@H]1CC[C@@H]2CN1C(=O)N2OS(=O)(=O)O` [AVI, avibactam], the figures for the MIC in the experiment with P. aeruginosa, against H. influenzae and with S. aureus were over 128 µg/mL, 64 µg/mL (≈ 241 µM) and 256 µg/mL (≈ 965 µM), respectively. For the same compound, the 50% inhibitory concentration (IC50) at E. coli PBP2 was 3.47 µM; on S. aureus PBP2 it was 192 µM; at S. aureus PBP3, 588 µM; at S. aureus PBP4, over 965 µM; at E. coli PBP1a it was over 49 µM; at P. aeruginosa PBP3, 6.79 µM. On P. aeruginosa PBP1a, this compound registered an IC50 of over 49 µM. In addition, in the experiment with E. coli PBP5/6, the “Relative binding (IC50) for PBP 5/6” value was over 13 µg/mL.

For `CC(C)(O/N=C(\C(=O)N[C@@H]1C(=O)N2C(C(=O)[O-])=C(C[n+]3ccccc3)CS[C@H]12)c1csc(N)n1)C(=O)O` [CAZ, ceftazidime], the MIC amounted to 4 µg/mL (≈ 7.32 µM) against P. aeruginosa and 16 µg/mL (≈ 29.3 µM) against S. aureus. Moreover, the IC50 at E. coli PBP2 was over 45.7 µM; at S. aureus PBP2 it was 1.28 µM; on S. aureus PBP3, over 14.6 µM; on S. aureus PBP4, over 14.6 µM; at E. coli PBP1a, 27.4 µM; at P. aeruginosa PBP3, 0.0732 µM. Besides, the half-maximal inhibitory concentration (IC50) at P. aeruginosa PBP1a is 0.348 µM. Also, the “Relative binding (IC50) for PBP 5/6” value with E. coli PBP5/6 was over 25 µg/mL. In addition, the “Binding to S. aureus PBP4 revealed by reduction of Bocillin FL labeling” value at S. aureus PBP4 (S. aureus membranes, in presence of avibactam fixed at 4 μg/ml) is “affinity for PBP4 was much lower”.

Take `CC1(C)S[C@@H]2[C@H](/N=C/N3CCCCCC3)C(=O)N2[C@H]1C(=O)O` [MEC, amdinocillin]: the IC50 at E. coli PBP2 is 0.0615 µM; at E. coli PBP1a, over 39.9 µM; on P. aeruginosa PBP1a, over 39.9 µM.
